Results from article PMC6044926 (ACS Omega, 2017).
Where “and” joins values, the source holds several entries; their conditions need not be identical. Equal entries are not always repeated. Entries after “also recorded” stand apart in the source; their conditions may differ.

Columns and labels:
TPMTwt [1] = target: T1, TPMTwt (Homo sapiens, UniProt P51580); test: ITC binding of SAM and ANS to TPMTwt; conditions: dissociation constant, 25 °C
T1 sequence (P51580 1-245): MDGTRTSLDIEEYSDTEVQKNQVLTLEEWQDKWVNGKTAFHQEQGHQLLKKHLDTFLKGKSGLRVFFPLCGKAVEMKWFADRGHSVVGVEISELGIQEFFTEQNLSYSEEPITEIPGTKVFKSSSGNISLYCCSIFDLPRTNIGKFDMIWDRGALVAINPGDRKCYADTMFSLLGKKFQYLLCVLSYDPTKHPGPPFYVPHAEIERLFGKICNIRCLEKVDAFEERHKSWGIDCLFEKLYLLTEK
How it was run: (§1)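 Isothermal titration calorimetry at 25 °C (reference power 7 μcal s−1) of ~50 μM His-tag-cleaved recombinant human TPMT (residues 1–245; E. coli BL21-CodonPlus(DE3)-RIL; Ni-NTA and gel filtration). Thirteen injections per run, at least three runs per variant–ligand pair, fitted to a binding model.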

TPMT*6 (Y180F) [2] = target: T2, TPMT*6 (Y180F) (Homo sapiens, UniProt P51580, Y180F); test: ITC binding of SAM and ANS to TPMT*6
T2 sequence (P51580 1-245 Y180F): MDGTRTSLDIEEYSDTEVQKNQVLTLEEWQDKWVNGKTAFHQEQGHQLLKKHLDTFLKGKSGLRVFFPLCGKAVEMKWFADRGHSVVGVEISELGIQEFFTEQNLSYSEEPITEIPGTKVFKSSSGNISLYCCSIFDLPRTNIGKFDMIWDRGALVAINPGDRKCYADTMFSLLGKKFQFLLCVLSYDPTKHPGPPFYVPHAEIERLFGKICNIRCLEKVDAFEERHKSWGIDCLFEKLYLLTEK
How it was run: as §1

TPMT*8 (R215H) [3] = target: T3, TPMT*8 (R215H) (Homo sapiens, UniProt P51580, R215H); test: ITC binding of SAM and ANS to TPMT*8
T3 sequence (P51580 1-245 R215H): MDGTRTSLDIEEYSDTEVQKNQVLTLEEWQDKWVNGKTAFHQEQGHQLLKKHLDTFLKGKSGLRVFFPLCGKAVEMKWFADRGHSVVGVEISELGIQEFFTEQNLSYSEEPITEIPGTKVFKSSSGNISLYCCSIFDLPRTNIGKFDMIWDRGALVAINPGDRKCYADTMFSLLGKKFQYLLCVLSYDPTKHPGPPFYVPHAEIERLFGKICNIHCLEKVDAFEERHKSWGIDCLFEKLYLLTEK
How it was run: as §1

TPMTwt [4] = target: T1, TPMTwt; test: Thermal denaturation by CD at 222 nm in the presence of ligand, TPMTwt; assay type: binding
How it was run: (§2)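 Far-UV CD thermal unfolding at 222 nm, 18 to 80 °C in 2° steps, 10 scans over 60 s per step. Sample was 3 μM purified recombinant TPMT in 20 mM potassium phosphate pH 7.3, 75 mM NaCl, 2% glycerol, 0.5 mM TCEP, 4 mm cuvette. Run without ligand, with 30 μM SAM, or with 60 μM ANS. Tm fitted from three independent measurements.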

TPMT*6 (Y180F) [5] = target: T2, TPMT*6 (Y180F); test: Thermal denaturation by CD at 222 nm in the presence of ligand, TPMT*6; assay type: binding
How it was run: as §2

TPMT*8 (R215H) [6] = target: T3, TPMT*8 (R215H); test: Thermal denaturation by CD at 222 nm in the presence of ligand, TPMT*8; assay type: binding
How it was run: as §2

TPMTwt [7] = target: T1, TPMTwt; test: Thermal denaturation monitored as ANS fluorescence emission at 475 nm, TPMTwt; assay type: binding; conditions: ANS emission at 475 nm, ANS in 20-fold molar excess (60 μM)
How it was run: (§3)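 Scanned 18 to 80 °C in 2° steps. Excitation 360 nm, emission 400–600 nm. Tm taken from the relative change in maximum intensity at 475 nm, three independent measurements.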

TPMT*6 (Y180F) [8] = target: T2, TPMT*6 (Y180F); test: Thermal denaturation monitored as ANS fluorescence emission at 475 nm, TPMT*6; assay type: binding; conditions: ANS emission at 475 nm, ANS in 20-fold molar excess (60 μM)
How it was run: as §3

TPMT*8 (R215H) [9] = target: T3, TPMT*8 (R215H); test: Thermal denaturation monitored as ANS fluorescence emission at 475 nm, TPMT*8; assay type: binding; conditions: ANS emission at 475 nm, ANS in 20-fold molar excess (60 μM)
How it was run: as §3

TPMT = target: T4, TPMT (Homo sapiens, UniProt P51580); test: ANS and SAM binding to TPMT, all investigated variants; conditions: dissociation constant, ANS, ITC (fluorescence and ITC)
T4 sequence (P51580 1-245): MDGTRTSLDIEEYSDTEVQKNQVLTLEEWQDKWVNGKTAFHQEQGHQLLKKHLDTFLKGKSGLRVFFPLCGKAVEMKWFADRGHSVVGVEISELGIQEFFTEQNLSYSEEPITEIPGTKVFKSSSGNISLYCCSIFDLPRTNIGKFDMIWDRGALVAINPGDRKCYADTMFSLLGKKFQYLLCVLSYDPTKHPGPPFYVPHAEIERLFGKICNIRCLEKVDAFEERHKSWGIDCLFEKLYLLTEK
How it was run: as §1

[10] = Thermal denaturation of the TPMT variants by CD at 222 nm, no ligand; assay type: physicochemical, human; conditions: 3 μM protein, pH 7.3
How it was run: as §2

[11] = TPMT enzyme activity on purified recombinant protein, 6-MP as substrate; assay type: biochemical, human; conditions: 6-MP as thiopurine substrate
How it was run: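 Activity of purified recombinant TPMT measured as rate of 6-methyl-mercaptopurine formation from 6-MP, with 14C-labelled S-adenosyl-L-methionine as methyl donor, following an earlier published protocol.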

[12] = cited from earlier work
[13] = SAM in 10-fold molar excess (30 μM), 3 μM protein
[14] = CD at 222 nm, ANS in 20-fold molar excess (60 μM), 3 μM protein

## C[S+](CC[C@H](N)C(=O)[O-])C[C@H]1O[C@@H](n2cnc3c(N)ncnc32)[C@H](O)[C@@H]1O (stereo partly shown) [SAM, S-adenosylmethionine]
TPMTwt [1]; SAM
  Kd: 2200 ± 700 nM
TPMT*6 (Y180F) [2]
  Kd: 1800 ± 500 nM
TPMT*8 (R215H) [3]
  Kd: 1500 ± 100 nM
TPMTwt [4]; [13]
  thermal melting temperature, circular dichroism, +SAM: 46.8 ± 0.5 °C
TPMT*6 (Y180F) [5]; [13]
  thermal melting temperature, circular dichroism, +SAM: 40.5 ± 0.5 °C
TPMT*8 (R215H) [6]; [13]
  thermal melting temperature, circular dichroism, +SAM: 47.3 ± 0.3 °C

## O=S(=O)(O)c1cccc2cccc(Nc3ccccc3)c12 [ANS, 8-anilinonaphthalene-1-sulfonic acid]
TPMTwt [1]; ANS
  Kd: 219 ± 58 nM
TPMT*6 (Y180F) [2]
  Kd: 187 ± 32 nM
TPMT*8 (R215H) [3]
  Kd: 202 ± 11 nM
TPMTwt [4]; [14]
  thermal melting temperature, +ANS: 53.8 °C and 53.8 ± 0.5 °C
TPMTwt [4]; CD at 222 nm, versus no ligand
  increase of Tm on addition of ANS: 7.4 °C
TPMT*6 (Y180F) [5]; [14]
  thermal melting temperature, +ANS: 48.6 °C and 48.6 ± 0.7 °C
TPMT*6 (Y180F) [5]; CD at 222 nm, versus no ligand
  increase of Tm on addition of ANS: 7.2 °C
TPMT*8 (R215H) [6]; [14]
  thermal melting temperature, +ANS: 51.5 °C and 51.5 ± 0.4 °C
TPMT*8 (R215H) [6]; CD at 222 nm, versus no ligand
  increase of Tm on addition of ANS: 5.0 °C
TPMTwt [7]
  thermal melting temperature, fluorescence, +ANS: 54.1 °C and 54.1 ± 0.5 °C
TPMT*6 (Y180F) [8]
  thermal melting temperature, fluorescence, +ANS: 49.6 °C and 49.6 ± 0.4 °C
TPMT*8 (R215H) [9]
  thermal melting temperature, fluorescence, +ANS: 54.1 °C and 54.1 ± 0.3 °C
TPMT
  Kd: ~200 nM and 200 nM

B1: TPMT*6: naturally occurring TPMT variant, Y180F, purified recombinant protein (protein, UniProt P51580 1-245, looked up, variant Y180F)
Thiopurine S-methyltransferase: MDGTRTSLDIEEYSDTEVQKNQVLTLEEWQDKWVNGKTAFHQEQGHQLLKKHLDTFLKGKSGLRVFFPLCGKAVEMKWFADRGHSVVGVEISELGIQEFFTEQNLSYSEEPITEIPGTKVFKSSSGNISLYCCSIFDLPRTNIGKFDMIWDRGALVAINPGDRKCYADTMFSLLGKKFQFLLCVLSYDPTKHPGPPFYVPHAEIERLFGKICNIRCLEKVDAFEERHKSWGIDCLFEKLYLLTEK
[10]
  thermal melting temperature, circular dichroism, no ligand: 41.4 ± 1.1 °C
[11]
  in vitro enzyme functionality: fully functional; also recorded: normal functionality

B2: TPMT*8: naturally occurring TPMT variant, R215H, purified recombinant protein (protein, UniProt P51580 1-245, looked up, variant R215H)
Thiopurine S-methyltransferase: MDGTRTSLDIEEYSDTEVQKNQVLTLEEWQDKWVNGKTAFHQEQGHQLLKKHLDTFLKGKSGLRVFFPLCGKAVEMKWFADRGHSVVGVEISELGIQEFFTEQNLSYSEEPITEIPGTKVFKSSSGNISLYCCSIFDLPRTNIGKFDMIWDRGALVAINPGDRKCYADTMFSLLGKKFQYLLCVLSYDPTKHPGPPFYVPHAEIERLFGKICNIHCLEKVDAFEERHKSWGIDCLFEKLYLLTEK
[10]
  thermal melting temperature, circular dichroism, no ligand: 46.5 ± 0.4 °C
[11]
  in vitro enzyme functionality: fully functional; also recorded: normal functionality
[12]
  reported in vivo enzyme activity class: intermediate

B3: TPMTwt: recombinant wild-type human thiopurine S-methyltransferase (residues 1–245) (protein, UniProt P51580 1-245, looked up)
Thiopurine S-methyltransferase: MDGTRTSLDIEEYSDTEVQKNQVLTLEEWQDKWVNGKTAFHQEQGHQLLKKHLDTFLKGKSGLRVFFPLCGKAVEMKWFADRGHSVVGVEISELGIQEFFTEQNLSYSEEPITEIPGTKVFKSSSGNISLYCCSIFDLPRTNIGKFDMIWDRGALVAINPGDRKCYADTMFSLLGKKFQYLLCVLSYDPTKHPGPPFYVPHAEIERLFGKICNIRCLEKVDAFEERHKSWGIDCLFEKLYLLTEK
[10]
  thermal melting temperature, circular dichroism, no ligand: 46.4 ± 0.6 °C
